# Experimental data as given in ChEMBL document CHEMBL4266041, “Hydroxybiphenylamide GroEL/ES Inhibitors Are Potent Antibacterials against Planktonic and Biofilm Forms of Staphylococcus aureus” (J Med Chem, 2018).
# How the values were obtained:
# Enterobacter cloacae = experiment: Antibacterial activity against Enterobacter cloacae subsp. cloacae ATCC 13047 after 24 hrs by bacterial proliferation assay; assay type: functional, organism-based; settings: subsp. cloacae ATCC 13047, 24 h
# Summary of the method: (§1)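 Bacterial growth inhibition in liquid culture. The highest concentration tested was 100 µM. The mean was back-calculated from the average log value. Values above the top concentration were set 0.1 log unit higher.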
# Pseudomonas aeruginosa = experiment: Antibacterial activity against Pseudomonas aeruginosa ATCC 10145 after 24 hrs by bacterial proliferation assay; assay type: functional, organism-based; settings: ATCC 10145, 24 h; summary of the method: as §1
# E. coli GroEL/ES [1] = molecular target: T1, E. coli GroEL/ES (Escherichia coli, UniProt P0A6F5); experiment: Inhibition of Escherichia coli GroEL expressed in Escherichia coli DH5alpha/Escherichia coli GroES expressed in Escherichia coli BL21 (DE3) assessed as reduction in GroEL/GroES-mediated denatured MDH refolding after 20 to 40 mins by spectrometric analysis
# Summary of the method: (§2)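 Uses E. coli GroEL/ES with a denatured MDH or rhodanese reporter. GroEL first forms a binary complex with the denatured reporter. Refolding is started by adding ATP and GroES, then reporter enzyme activity is read. DMSO is the negative control. IC50 values from replicate curves are log-averaged after ROUT outlier screening.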
# Acinetobacter baumannii = experiment: Antibacterial activity against Acinetobacter baumannii ATCC 19606 after 24 hrs by bacterial proliferation assay; assay type: functional, organism-based; settings: ATCC 19606 = CIP 70.34 = JCM 6841, 24 h; summary of the method: as §1
# [2] = molecular target: T2, Thiosulfate sulfurtransferase (Homo sapiens, UniProt Q16762); experiment: Inhibition of refolded rhodanese (unknown origin) preincubated with Escherichia coli GroEL/GroES for 60 mins in absence of compound followed by compound addition by spectrometric analysis
# T2 sequence (Q16762 whole entry): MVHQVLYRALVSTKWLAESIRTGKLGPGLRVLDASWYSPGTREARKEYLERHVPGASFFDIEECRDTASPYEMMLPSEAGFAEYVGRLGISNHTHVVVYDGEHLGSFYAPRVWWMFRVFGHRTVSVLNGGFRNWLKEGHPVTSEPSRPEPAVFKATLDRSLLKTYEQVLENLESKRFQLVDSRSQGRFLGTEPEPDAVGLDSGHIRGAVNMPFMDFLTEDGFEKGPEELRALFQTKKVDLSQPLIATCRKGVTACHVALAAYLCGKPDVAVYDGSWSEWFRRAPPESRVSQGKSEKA
# HSP60/HSP10 = HSP60/HSP10 (Homo sapiens, UniProt P10809); experiment: Inhibition of human N-terminal octa-His-tagged HSP60 expressed in Escherichia coli Rosetta(DE3) pLysS/human HSP10 expressed in Escherichia coli Rosetta(DE3) assessed as reduction in HSP60/HSP10-mediated denatured MDH refolding after 40 to 60 mins by spectrometric analysis
# Summary of the method: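 Human HSP60/10 refolding of denatured MDH, run the same way as the GroEL/ES-dMDH assay. A binary complex of chaperonin and denatured MDH is formed, and refolding is started with ATP and HSP10. MDH activity is the read-out. DMSO is the negative control. IC50 values from replicate curves are log-averaged after ROUT outlier screening.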
# Klebsiella pneumoniae = experiment: Antibacterial activity against Klebsiella pneumoniae ATCC 13883 after 6 to 8 hrs by bacterial proliferation assay; assay type: functional, organism-based; summary of the method: as §1
# Staphylococcus aureus [3] = experiment: Antibacterial activity against Staphylococcus aureus ATCC 25923 after 6 to 8 hrs by bacterial proliferation assay; assay type: functional, organism-based
# HEK293 = experiment: Cytotoxicity against HEK293 cells assessed as reduction in cell viability after 48 hrs by Alamar Blue reporter assay; settings: human, hek293, 48 h
# E. coli GroEL/ES [4] = molecular target: T1, E. coli GroEL/ES; experiment: Inhibition of Escherichia coli GroEL expressed in Escherichia coli DH5alpha/Escherichia coli GroES expressed in Escherichia coli BL21 (DE3) assessed as reduction in GroEL/GroES-mediated denatured rhodanese refolding after 45 mins by spectrometric analysis; summary of the method: as §2
# Enterococcus faecium = experiment: Antibacterial activity against Enterococcus faecium ATCC 19434 after 24 hrs by bacterial proliferation assay; assay type: functional, organism-based; settings: ATCC 19434, 24 h
# [5] = Cytotoxicity against human THLE3 cells assessed as reduction in cell viability after 48 hrs by Alamar Blue reporter assay; settings: 48 h
# [6] = Inhibition of refolded MDH (unknown origin) preincubated with Escherichia coli GroEL/GroES for 45 mins in absence of compound followed by compound addition and measured for 20 to 35 mins by spectrometric analysis
# Staphylococcus aureus [7] = experiment: Antibacterial activity against methicillin-resistant Staphylococcus aureus ATCC BAA-44 after 6 to 8 hrs by bacterial proliferation assay; assay type: functional, organism-based; settings: Staphylococcus aureus, ATCC BAA-44
# T1 sequence (P0A6F5 whole entry, looked up): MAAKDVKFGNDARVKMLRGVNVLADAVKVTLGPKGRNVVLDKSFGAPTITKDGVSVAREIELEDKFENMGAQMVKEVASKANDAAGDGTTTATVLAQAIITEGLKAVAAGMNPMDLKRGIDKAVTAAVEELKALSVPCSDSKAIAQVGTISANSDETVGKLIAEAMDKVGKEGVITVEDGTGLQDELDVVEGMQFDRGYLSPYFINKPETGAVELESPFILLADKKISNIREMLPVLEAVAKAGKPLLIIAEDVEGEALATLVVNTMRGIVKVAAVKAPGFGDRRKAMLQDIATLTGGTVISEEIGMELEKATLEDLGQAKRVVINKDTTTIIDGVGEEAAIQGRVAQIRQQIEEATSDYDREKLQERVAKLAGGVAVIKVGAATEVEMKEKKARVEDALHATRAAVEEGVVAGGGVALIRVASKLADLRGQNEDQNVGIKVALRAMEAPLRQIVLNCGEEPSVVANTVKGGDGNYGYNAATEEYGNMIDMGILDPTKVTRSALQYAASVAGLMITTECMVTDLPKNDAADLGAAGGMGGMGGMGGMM
# HSP60/HSP10, sequence (P10809 whole entry): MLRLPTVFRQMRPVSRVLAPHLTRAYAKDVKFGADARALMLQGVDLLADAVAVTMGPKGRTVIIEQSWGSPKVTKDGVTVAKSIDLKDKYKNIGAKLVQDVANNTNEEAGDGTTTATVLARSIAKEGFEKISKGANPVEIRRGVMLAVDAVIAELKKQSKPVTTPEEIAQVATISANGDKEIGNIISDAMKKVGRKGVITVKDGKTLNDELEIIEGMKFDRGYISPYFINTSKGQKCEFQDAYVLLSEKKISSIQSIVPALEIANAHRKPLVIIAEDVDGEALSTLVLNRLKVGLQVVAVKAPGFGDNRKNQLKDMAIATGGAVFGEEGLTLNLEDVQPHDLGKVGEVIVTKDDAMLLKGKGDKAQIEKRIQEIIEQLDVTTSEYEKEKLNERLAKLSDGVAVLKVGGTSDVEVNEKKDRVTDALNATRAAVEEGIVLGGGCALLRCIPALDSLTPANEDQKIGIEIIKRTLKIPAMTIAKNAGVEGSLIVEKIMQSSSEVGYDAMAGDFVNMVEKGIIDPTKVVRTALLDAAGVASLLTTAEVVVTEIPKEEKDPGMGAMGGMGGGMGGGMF
# HSP60/HSP10, sequence (P61604 whole entry, further chain): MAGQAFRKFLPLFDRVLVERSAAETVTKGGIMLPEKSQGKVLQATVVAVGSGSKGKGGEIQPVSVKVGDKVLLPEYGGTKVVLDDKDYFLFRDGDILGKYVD
SMILES,EC50 (Enterobacter cloacae) [µM],EC50 (Pseudomonas aeruginosa) [µM],IC50 (E. coli GroEL/ES [1]) [µM],EC50 (Acinetobacter baumannii) [µM],IC50 [2] [µM],IC50 (HSP60/HSP10) [µM],EC50 (Klebsiella pneumoniae) [µM],EC50 (Staphylococcus aureus [3]) [µM],CC50 (HEK293) [µM],IC50 (E. coli GroEL/ES [4]) [µM],EC50 (Enterococcus faecium) [µM],CC50 [5] [µM],IC50 [6] [µM],EC50 (Staphylococcus aureus [7]) [µM]
Cc1cc(C(C#N)c2ccc(Cl)cc2)c(Cl)cc1NC(=O)c1cc(I)cc(I)c1O (stereo not drawn) [CLOSANTEL],> 100,> 100,2.2,> 100,> 100,2.5,> 100,0.47,75,1.5,1.2,52,6.1,0.47
O=C(Nc1ccccc1)c1cccc(Br)c1O,> 100,> 100,> 100,> 100,> 100,> 100,> 100,6.4,82,> 100,> 100,56,> 63,10
O=C(Nc1ccc(Sc2nc3ccccc3s2)cc1)c1cccc(Br)c1O,> 100,> 100,33,12,> 100,,> 100,0.76,71,14,11,36,> 63,1.1
COc1c(Br)cccc1C(=O)Nc1cccc(Cl)c1,> 100,> 100,> 100,> 100,> 100,> 100,> 100,> 100,> 100,> 100,> 100,> 100,> 63,> 100
O=C(Nc1ccc(Sc2nc3ccccc3s2)c(Cl)c1)c1ccccc1,> 100,> 100,> 100,> 100,> 100,> 100,> 100,43,90,> 100,> 100,82,> 63,> 100
O=C(Nc1cccc(Cl)c1)c1cccc(Br)c1,> 100,> 100,> 100,> 100,> 100,> 100,> 100,47,51,> 100,> 100,50,> 63,68
COc1c(Br)cccc1C(=O)Nc1ccc(Sc2nc3ccccc3s2)cc1,> 100,> 100,> 100,> 100,> 100,> 100,> 100,> 100,> 100,> 100,> 100,> 100,> 63,> 100
O=C(Nc1cccc(Cl)c1)c1ccccc1,> 100,> 100,> 100,> 100,> 100,> 100,> 100,> 100,> 100,> 100,> 100,> 100,> 63,> 100
COc1c(Br)cc(Br)cc1C(=O)Nc1ccc(Sc2nc3ccccc3s2)c(Cl)c1,> 100,> 100,> 100,> 100,> 100,> 100,> 100,> 100,> 100,> 100,> 100,> 100,> 63,> 100
COc1ccccc1C(=O)Nc1ccccc1,> 100,> 100,> 100,> 100,> 100,> 100,> 100,> 100,> 100,> 100,> 100,> 100,> 63,> 100
O=C(Nc1ccc(Sc2nc3ccccc3s2)cc1)c1cc(Br)ccc1O,> 100,> 100,38,> 100,> 100,> 100,> 100,0.12,42,30,19,12,> 63,0.14
COc1ccccc1C(=O)Nc1ccc(Sc2nc3ccccc3s2)c(Cl)c1,> 100,> 100,> 100,> 100,> 100,> 100,> 100,> 100,> 100,> 100,> 100,> 100,> 63,> 100
O=C(Nc1ccc(Sc2nc3ccccc3s2)c(Cl)c1)c1cc(Br)ccc1O,> 100,> 100,37,> 100,> 100,> 100,> 100,0.12,45,11,15,14,> 63,0.17
COc1c(Br)cc(Br)cc1C(=O)Nc1ccccc1,> 100,> 100,> 100,> 100,> 100,> 100,> 100,> 100,> 100,> 100,> 100,> 100,> 63,> 100
O=C(Nc1ccccc1)c1cc(Br)cc(Br)c1,> 100,> 100,> 100,> 100,> 100,> 100,> 100,> 100,> 100,> 100,> 100,> 100,> 63,> 100
O=C(Nc1ccc(Sc2nc3ccccc3s2)cc1)c1cc(Br)cc(Br)c1,> 100,> 100,> 100,> 100,> 100,> 100,> 100,> 100,> 100,> 100,> 100,> 100,> 63,> 100
O=C(Nc1ccc(Sc2nc3ccccc3s2)c(Cl)c1)c1ccccc1O,> 100,> 100,42,> 100,> 100,> 100,> 100,0.31,,63,64,34,> 63,0.45
CO[C@H]1/C=C/O[C@@]2(C)Oc3c(C)c(O)c4c(O)c(c(/C=N/N5CCN(C)CC5)c(O)c4c3C2=O)NC(=O)/C(C)=C\C=C\[C@H](C)[C@H](O)[C@@H](C)[C@@H](O)[C@@H](C)[C@H](OC(C)=O)[C@@H]1C [RIFAMPIN],8.8,7.8,> 100,1.3,> 100,> 100,11,< 0.05,,> 100,0.13,,> 63,0.23
